Experimental data collected from several papers.
Compare with care: the assays were run in different laboratories.
Target: Interleukin-1 receptor-associated kinase 4 (IRAK4, Homo sapiens, UniProt Q9NWZ3)
One construct used (Q9NWZ3 1-460): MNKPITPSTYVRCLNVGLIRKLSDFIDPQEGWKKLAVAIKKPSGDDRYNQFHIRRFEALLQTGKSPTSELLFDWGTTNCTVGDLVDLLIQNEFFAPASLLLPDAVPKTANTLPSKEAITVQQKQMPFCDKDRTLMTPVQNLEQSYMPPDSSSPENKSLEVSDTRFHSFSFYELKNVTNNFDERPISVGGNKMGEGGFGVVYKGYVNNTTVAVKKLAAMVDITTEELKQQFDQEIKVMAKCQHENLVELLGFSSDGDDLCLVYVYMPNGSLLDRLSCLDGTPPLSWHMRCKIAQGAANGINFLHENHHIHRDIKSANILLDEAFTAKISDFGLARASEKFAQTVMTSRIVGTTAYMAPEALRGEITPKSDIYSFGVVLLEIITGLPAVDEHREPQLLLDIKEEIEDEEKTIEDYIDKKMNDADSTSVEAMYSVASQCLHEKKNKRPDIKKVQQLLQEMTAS

Structure (SMILES) | assay | conditions | quantity | result
C=CC(=O)N1CCC[C@@H](n2nc(-c3ccc(Oc4ccccc4)cc3)c3c(N)ncnc32)C1 | enzyme activity, inhibitor | 1 µM | inhibition | 22%
C#Cc1cnc(Nc2ccc(CO)nc2)nc1Nc1ccccc1S(C)(=O)=NC#N (centres unmarked) | enzyme activity, inhibitor, radiometric | 1 µM | remaining activity | 0.79%
C#Cc1cc(-c2cc(Nc3nc(N[C@@H](C)c4ccc(F)cn4)ncc3Cl)n[nH]2)ccc1C=O | enzyme activity, inhibitor | 0.2 µM | inhibition | 10.1%
CN1CCN(C(=O)c2ccc(NC(=O)Nc3ccc(N(C)c4ccnc(Nc5ccc(CS(C)(=O)=O)cc5)n4)cc3)cc2)CC1 | binding | 1 µM | remaining binding | 52%
C1=C/COCc2cc(ccc2OCCN2CCCC2)Nc2nccc(n2)-c2cccc(c2)COC/1 | cell-free assay | 0.1 µM | remaining signal | 56%
CC#CC(=O)N1CCC[C@H]1c1nc(-c2ccc(C(=O)Nc3ccccn3)cc2)c2c(N)nccn12 | enzyme activity, inhibitor | 1 µM | inhibition | 16%
CCCCC(=O)Nc1ccc(-c2ccc3ncn(CCC)c(=O)c3c2)cn1 | binding, competition with immobilised ligand | 0.5 µM | remaining binding | 93%
CS(=O)(=O)c1ccccc1Nc1nc(Nc2ccnc(CO)c2)ncc1Cl | enzyme activity, inhibitor, radiometric | 1 µM | remaining activity | 13.4%
Cc1cc(O)c(-c2ccc([C@@H](C)CN(C)C)cc2)c2c1[nH]c(=O)c1sccc12 | enzyme activity, inhibitor | 0.1 µM | inhibition | 1.9%
Cc1ccc(NC(=O)c2ccnc(C(F)(F)F)c2)cc1-c1cc(OCCO)nc(N2CCOCC2)c1 | binding | 1 µM | remaining binding | 100%
CS(=O)(=NC#N)c1ccccc1Nc1nc(Nc2ccc(CO)nc2)ncc1Cl (centres unmarked) | enzyme activity, inhibitor, radiometric | 1 µM | remaining activity | 3.01%
